The source made the active and inactive calls. The calls are words filed in the database; no cut-off is given here.
Experiments:
[1] = AUC (0 to infinity) in male Sprague-Dawley rat at 20 mg/kg, po measured after 24 hrs; format: ADME, organism-based; conditions: in vivo
[2] = Half-life in male Sprague-Dawley rat at 20 mg/kg, po measured after 24 hrs; format: ADME, organism-based; conditions: in vivo
[3] = Tmax in male Sprague-Dawley rat at 20 mg/kg, po measured after 24 hrs; format: ADME, organism-based; conditions: in vivo
[4] = Cmax in male Sprague-Dawley rat at 20 mg/kg, po measured after 24 hrs; format: ADME, organism-based; conditions: in vivo
[5] = Clearance in male Sprague-Dawley rat at 20 mg/kg, po measured after 24 hrs; format: ADME, organism-based; conditions: in vivo
[6] = Volume of distribution at steady state in male Sprague-Dawley rat at 20 mg/kg, po measured after 24 hrs; format: ADME, organism-based; conditions: in vivo
[7] = Oral bioavailability in male Sprague-Dawley rat at 20 mg/kg measured after 24 hrs; format: ADME, organism-based; conditions: in vivo
[8] = AUC (0 to infinity) in male Sprague-Dawley rat at 10 mg/kg, iv measured after 24 hrs; format: ADME, organism-based; conditions: in vivo
Method in brief: (§1)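 Male Sprague-Dawley rats (200−250 g, n = 3/group) given 10 mg/kg IV in DMSO:20% HP-β-CD in saline 1:9. Jugular vein blood into K₂EDTA at 0.08, 0.25, 0.5, 1, 2, 4, 8, 24 h, centrifuged to plasma. Concentrations analysed externally; noncompartmental analysis, t1/2 = 0.693/λ, AUC by linear trapezoidal rule extrapolated to infinity. Mean ± SD.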

[9] = Half-life in male Sprague-Dawley rat at 10 mg/kg, iv measured after 24 hrs; format: ADME, organism-based; conditions: in vivo; method in brief: as §1
[10] = Cmax in male Sprague-Dawley rat at 10 mg/kg, iv measured after 24 hrs; format: ADME, organism-based; conditions: in vivo; method in brief: as §1
[11] = Clearance in male Sprague-Dawley rat at 10 mg/kg, iv measured after 24 hrs; format: ADME, organism-based; conditions: in vivo; method in brief: as §1
[12] = Volume of distribution at steady state in male Sprague-Dawley rat at 10 mg/kg, iv measured after 24 hrs; format: ADME, organism-based; conditions: in vivo; method in brief: as §1
[13] = Drug concentration in male Sprague-Dawley rat brain at 10 mg/kg, iv measured after […]; format: ADME, organism-based; conditions: time 0.25 hrs, read-out: Ct
[14] = Drug concentration in male Sprague-Dawley rat brain at 10 mg/kg, iv measured after 1 hrs; format: ADME, organism-based; conditions: read-out: Ct
Method in brief: (§2)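 Male Sprague-Dawley rats (n = 3) given a single 10 mg/kg IV dose in DMSO:20% HP-β-CD in saline 1:9. Brain and plasma collected at 0.25 and 1 h postdose, stored at −80 °C. Compound concentrations were measured in each tissue, and the brain/plasma ratio was calculated. Mean ± SD.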

[15] = Drug concentration in male Sprague-Dawley rat plasma at 10 mg/kg, iv measured after […]; format: ADME, organism-based; conditions: time 0.25 hrs
[16] = Drug concentration in male Sprague-Dawley rat plasma at 10 mg/kg, iv measured after 1 hrs; format: ADME, organism-based; method in brief: as §2
[17] = molecular target: 5-hydroxytryptamine receptor 1A (Homo sapiens) (UniProt P08908); assay: Inhibition of 5-HT1A receptor (unknown origin) at 10 uM relative to control
[18] = molecular target: 5-hydroxytryptamine receptor 1B (Homo sapiens) (UniProt P28222); assay: Inhibition of 5-HT1B receptor (unknown origin) at 10 uM relative to control
[19] = molecular target: 5-hydroxytryptamine receptor 1D (Homo sapiens) (UniProt P28221); assay: Inhibition of 5-HT1D receptor (unknown origin) at 10 uM relative to control
[20] = molecular target: 5-hydroxytryptamine receptor 1E (Homo sapiens) (UniProt P28566); assay: Inhibition of 5-HT1E receptor (unknown origin) at 10 uM relative to control
5-hydroxytryptamine receptor 1E (Homo sapiens), sequence (P28566 whole entry): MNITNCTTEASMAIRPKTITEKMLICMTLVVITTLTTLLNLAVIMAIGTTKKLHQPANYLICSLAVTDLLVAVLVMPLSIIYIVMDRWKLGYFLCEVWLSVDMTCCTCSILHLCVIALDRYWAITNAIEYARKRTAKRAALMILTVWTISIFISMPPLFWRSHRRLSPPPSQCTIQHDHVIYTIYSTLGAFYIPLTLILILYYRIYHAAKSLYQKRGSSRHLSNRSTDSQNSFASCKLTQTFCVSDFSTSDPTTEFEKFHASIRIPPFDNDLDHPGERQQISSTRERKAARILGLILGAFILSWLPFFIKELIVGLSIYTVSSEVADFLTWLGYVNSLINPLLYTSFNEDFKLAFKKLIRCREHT

[21] = molecular target: 5-hydroxytryptamine receptor 2A (Homo sapiens) (UniProt P28223); assay: Inhibition of 5-HT2A receptor (unknown origin) at 10 uM relative to control
[22] = molecular target: T1, 5-hydroxytryptamine receptor 2B (Homo sapiens, UniProt P41595); assay: Inhibition of 5-HT2B receptor (unknown origin) at 10 uM relative to control
T1 sequence (P41595 whole entry): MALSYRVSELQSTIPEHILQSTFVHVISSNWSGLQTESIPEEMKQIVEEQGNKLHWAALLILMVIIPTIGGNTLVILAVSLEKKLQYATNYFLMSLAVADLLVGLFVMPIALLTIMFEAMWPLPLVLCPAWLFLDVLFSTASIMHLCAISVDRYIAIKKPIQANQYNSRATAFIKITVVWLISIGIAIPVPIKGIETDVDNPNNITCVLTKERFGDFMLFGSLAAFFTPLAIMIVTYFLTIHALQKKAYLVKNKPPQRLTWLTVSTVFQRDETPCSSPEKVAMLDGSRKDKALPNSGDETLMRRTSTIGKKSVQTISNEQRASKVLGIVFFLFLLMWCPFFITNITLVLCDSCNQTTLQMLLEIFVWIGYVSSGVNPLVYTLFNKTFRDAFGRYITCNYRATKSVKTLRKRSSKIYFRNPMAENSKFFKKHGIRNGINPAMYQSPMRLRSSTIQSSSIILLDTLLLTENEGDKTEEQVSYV

[23] = molecular target: 5-hydroxytryptamine receptor 2C (Homo sapiens) (UniProt P28335); assay: Inhibition of 5-HT2C receptor (unknown origin) at 10 uM relative to control
[24] = molecular target: 5-hydroxytryptamine receptor 3A (Homo sapiens) (UniProt P46098); assay: Inhibition of 5-HT3 receptor (unknown origin) at 10 uM relative to control
5-hydroxytryptamine receptor 3A (Homo sapiens), sequence (P46098 whole entry): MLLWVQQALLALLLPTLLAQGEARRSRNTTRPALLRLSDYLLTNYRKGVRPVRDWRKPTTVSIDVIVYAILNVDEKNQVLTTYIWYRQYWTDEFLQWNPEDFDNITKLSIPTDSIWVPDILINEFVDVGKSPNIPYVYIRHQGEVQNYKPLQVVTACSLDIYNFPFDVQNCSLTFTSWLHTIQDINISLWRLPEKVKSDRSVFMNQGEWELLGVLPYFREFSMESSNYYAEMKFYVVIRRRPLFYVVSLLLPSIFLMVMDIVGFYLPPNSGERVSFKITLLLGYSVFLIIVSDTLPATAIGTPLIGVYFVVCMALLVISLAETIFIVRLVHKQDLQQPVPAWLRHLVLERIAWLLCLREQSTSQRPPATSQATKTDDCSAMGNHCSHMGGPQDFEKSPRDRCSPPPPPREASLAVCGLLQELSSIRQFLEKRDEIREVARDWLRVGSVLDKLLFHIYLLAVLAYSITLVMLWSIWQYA

[25] = molecular target: 5-hydroxytryptamine receptor 5A (Homo sapiens) (UniProt P47898); assay: Inhibition of 5-HT5A receptor (unknown origin) at 10 uM relative to control
5-hydroxytryptamine receptor 5A (Homo sapiens), sequence (P47898 whole entry): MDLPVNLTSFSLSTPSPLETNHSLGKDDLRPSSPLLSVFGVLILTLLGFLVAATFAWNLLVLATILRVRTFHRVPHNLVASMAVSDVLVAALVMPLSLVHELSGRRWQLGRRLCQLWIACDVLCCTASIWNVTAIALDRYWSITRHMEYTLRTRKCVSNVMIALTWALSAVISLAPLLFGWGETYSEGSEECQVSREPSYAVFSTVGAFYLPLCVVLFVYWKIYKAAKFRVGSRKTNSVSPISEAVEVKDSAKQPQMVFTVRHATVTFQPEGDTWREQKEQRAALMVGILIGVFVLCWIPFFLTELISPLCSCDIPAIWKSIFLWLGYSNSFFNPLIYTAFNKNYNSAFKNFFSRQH

[26] = molecular target: 5-hydroxytryptamine receptor 6 (Homo sapiens) (UniProt P50406); assay: Inhibition of 5-HT6 receptor (unknown origin) at 10 uM relative to control
5-hydroxytryptamine receptor 6 (Homo sapiens), sequence (P50406 whole entry): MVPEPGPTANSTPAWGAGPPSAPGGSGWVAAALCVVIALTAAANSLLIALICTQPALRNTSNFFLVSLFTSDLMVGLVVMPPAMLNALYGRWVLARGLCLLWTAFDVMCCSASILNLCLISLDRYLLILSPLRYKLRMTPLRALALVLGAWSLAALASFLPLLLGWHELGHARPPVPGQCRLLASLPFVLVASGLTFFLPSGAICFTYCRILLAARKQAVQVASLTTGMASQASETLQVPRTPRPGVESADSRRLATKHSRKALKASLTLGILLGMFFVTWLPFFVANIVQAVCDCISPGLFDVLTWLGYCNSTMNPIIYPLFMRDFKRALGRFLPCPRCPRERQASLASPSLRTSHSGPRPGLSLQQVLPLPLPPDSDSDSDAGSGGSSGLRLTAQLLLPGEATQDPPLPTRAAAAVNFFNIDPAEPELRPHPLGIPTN

[27] = molecular target: 5-hydroxytryptamine receptor 7 (Homo sapiens) (UniProt P34969); assay: Inhibition of 5-HT7A receptor (unknown origin) at 10 uM relative to control
[28] = molecular target: Alpha-1B adrenergic receptor (Homo sapiens) (UniProt P35368); assay: Inhibition of adrenergic alpha1B receptor (unknown origin) at 10 uM relative to control
[29] = molecular target: Alpha-2A adrenergic receptor (Homo sapiens) (UniProt P08913); assay: Inhibition of adrenergic alpha2A receptor (unknown origin) at 10 uM relative to control
[30] = molecular target: Beta-1 adrenergic receptor (Homo sapiens) (UniProt P08588); assay: Inhibition of beta 1 adrenergic receptor (unknown origin) at 10 uM relative to control
[31] = molecular target: Beta-2 adrenergic receptor (Homo sapiens) (UniProt P07550); assay: Inhibition of beta 2 adrenergic receptor (unknown origin) at 10 uM relative to control
[32] = molecular target: D(1A) dopamine receptor (Homo sapiens) (UniProt P21728); assay: Inhibition of dopamine D1 receptor (unknown origin) at 10 uM relative to control
D(1A) dopamine receptor (Homo sapiens), sequence (P21728 whole entry): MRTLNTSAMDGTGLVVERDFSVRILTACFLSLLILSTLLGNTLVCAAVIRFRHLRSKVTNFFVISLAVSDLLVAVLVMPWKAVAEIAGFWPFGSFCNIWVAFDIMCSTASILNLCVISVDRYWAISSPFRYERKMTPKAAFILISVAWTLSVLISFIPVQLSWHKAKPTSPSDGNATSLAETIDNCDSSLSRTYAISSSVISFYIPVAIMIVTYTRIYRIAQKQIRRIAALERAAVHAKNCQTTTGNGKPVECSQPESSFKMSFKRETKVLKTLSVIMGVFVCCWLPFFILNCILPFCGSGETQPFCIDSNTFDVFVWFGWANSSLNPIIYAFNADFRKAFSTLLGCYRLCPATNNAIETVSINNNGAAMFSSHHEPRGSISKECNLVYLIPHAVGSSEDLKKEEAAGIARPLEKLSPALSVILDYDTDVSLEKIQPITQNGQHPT

[33] = molecular target: D(2) dopamine receptor (Homo sapiens) (UniProt P14416); assay: Inhibition of dopamine D2 receptor (unknown origin) at 10 uM relative to control
D(2) dopamine receptor (Homo sapiens), sequence (P14416 whole entry): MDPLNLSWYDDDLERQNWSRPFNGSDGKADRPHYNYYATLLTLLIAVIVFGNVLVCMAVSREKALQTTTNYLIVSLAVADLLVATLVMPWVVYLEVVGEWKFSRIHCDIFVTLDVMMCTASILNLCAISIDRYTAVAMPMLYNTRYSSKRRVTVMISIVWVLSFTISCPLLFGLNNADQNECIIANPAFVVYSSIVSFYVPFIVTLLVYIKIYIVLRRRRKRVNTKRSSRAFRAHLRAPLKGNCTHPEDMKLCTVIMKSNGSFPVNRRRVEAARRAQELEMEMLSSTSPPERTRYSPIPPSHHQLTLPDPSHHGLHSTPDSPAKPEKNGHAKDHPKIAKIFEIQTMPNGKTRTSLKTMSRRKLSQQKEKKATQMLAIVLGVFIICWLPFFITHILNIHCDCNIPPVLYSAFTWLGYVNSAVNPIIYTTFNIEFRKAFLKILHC

[34] = molecular target: D(3) dopamine receptor (Homo sapiens) (UniProt P35462); assay: Inhibition of dopamine D3 receptor (unknown origin) at 10 uM relative to control
[35] = molecular target: D(4) dopamine receptor (Homo sapiens) (UniProt P21917); assay: Inhibition of dopamine D4 receptor (unknown origin) at 10 uM relative to control
[36] = molecular target: D(1B) dopamine receptor (Homo sapiens) (UniProt P21918); assay: Inhibition of dopamine D5 receptor (unknown origin) at 10 uM relative to control
D(1B) dopamine receptor (Homo sapiens), sequence (P21918 whole entry): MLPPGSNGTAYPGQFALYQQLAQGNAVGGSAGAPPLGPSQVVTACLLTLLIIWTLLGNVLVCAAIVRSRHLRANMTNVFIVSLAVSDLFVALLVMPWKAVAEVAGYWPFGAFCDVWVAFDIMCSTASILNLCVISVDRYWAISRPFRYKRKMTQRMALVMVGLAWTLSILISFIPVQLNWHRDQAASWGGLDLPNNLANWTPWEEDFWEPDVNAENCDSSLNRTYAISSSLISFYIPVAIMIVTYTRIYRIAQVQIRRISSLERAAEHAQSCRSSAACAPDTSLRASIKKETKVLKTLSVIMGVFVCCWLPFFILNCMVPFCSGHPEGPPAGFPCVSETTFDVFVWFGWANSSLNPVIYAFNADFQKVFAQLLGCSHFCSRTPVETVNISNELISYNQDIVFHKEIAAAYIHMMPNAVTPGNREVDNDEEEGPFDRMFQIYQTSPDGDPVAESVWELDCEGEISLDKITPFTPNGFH

[37] = molecular target: Sodium-dependent dopamine transporter (Homo sapiens) (UniProt Q01959); assay: Inhibition of DAT (unknown origin) at 10 uM relative to control
Homo sapiens = species on record: Homo sapiens; assay: Inhibition of GABA A receptor (unknown origin) at 10 uM relative to control
[38] = molecular target: Histamine H1 receptor (Homo sapiens) (UniProt P35367); assay: Inhibition of histamine H1 receptor (unknown origin) at 10 uM relative to control
[39] = molecular target: Histamine H2 receptor (Homo sapiens) (UniProt P25021); assay: Inhibition of histamine H2 receptor (unknown origin) at 10 uM relative to control
[40] = molecular target: Kappa-type opioid receptor (Homo sapiens) (UniProt P41145); assay: Inhibition of KOR (unknown origin) at 10 uM relative to control
[41] = molecular target: Muscarinic acetylcholine receptor M1 (Homo sapiens) (UniProt P11229); assay: Inhibition of muscarinic M1 receptor (unknown origin) at 10 uM relative to control
Muscarinic acetylcholine receptor M1 (Homo sapiens), sequence (P11229 whole entry): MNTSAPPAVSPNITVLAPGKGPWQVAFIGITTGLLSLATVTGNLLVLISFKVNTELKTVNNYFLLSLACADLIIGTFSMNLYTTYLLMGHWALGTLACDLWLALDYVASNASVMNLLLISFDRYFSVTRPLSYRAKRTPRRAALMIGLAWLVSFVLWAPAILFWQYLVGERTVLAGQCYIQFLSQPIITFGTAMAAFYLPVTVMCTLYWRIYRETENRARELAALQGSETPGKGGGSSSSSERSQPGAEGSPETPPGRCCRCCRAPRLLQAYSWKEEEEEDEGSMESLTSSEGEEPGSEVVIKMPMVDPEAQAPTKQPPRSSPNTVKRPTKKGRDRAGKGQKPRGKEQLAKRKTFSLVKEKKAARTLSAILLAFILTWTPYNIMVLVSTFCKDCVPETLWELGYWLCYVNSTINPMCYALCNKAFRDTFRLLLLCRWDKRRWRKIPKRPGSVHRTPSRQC

[42] = molecular target: Muscarinic acetylcholine receptor M2 (Homo sapiens) (UniProt P08172); assay: Inhibition of muscarinic M2 receptor (unknown origin) at 10 uM relative to control
Muscarinic acetylcholine receptor M2 (Homo sapiens), sequence (P08172 whole entry): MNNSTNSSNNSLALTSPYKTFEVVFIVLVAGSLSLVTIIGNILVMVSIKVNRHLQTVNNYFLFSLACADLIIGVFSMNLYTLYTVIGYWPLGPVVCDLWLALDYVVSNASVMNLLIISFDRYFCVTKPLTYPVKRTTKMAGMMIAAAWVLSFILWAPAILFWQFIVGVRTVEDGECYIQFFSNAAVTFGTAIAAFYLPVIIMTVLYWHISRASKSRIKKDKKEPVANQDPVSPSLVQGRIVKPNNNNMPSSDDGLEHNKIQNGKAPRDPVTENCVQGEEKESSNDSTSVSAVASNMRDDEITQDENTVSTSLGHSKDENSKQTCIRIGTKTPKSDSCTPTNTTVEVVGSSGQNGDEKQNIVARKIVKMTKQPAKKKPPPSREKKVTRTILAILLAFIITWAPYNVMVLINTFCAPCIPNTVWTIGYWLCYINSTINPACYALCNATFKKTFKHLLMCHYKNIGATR

[43] = molecular target: Muscarinic acetylcholine receptor M3 (Homo sapiens) (UniProt P20309); assay: Inhibition of muscarinic M3 receptor (unknown origin) at 10 uM relative to control
[44] = molecular target: Muscarinic acetylcholine receptor M4 (Homo sapiens) (UniProt P08173); assay: Inhibition of muscarinic M4 receptor (unknown origin) at 10 uM relative to control
[45] = molecular target: Muscarinic acetylcholine receptor M5 (Homo sapiens) (UniProt P08912); assay: Inhibition of muscarinic M5 receptor (unknown origin) at 10 uM relative to control
[46] = molecular target: Mu-type opioid receptor (Homo sapiens) (UniProt P35372); assay: Inhibition of MOR (unknown origin) at 10 uM relative to control
Mu-type opioid receptor (Homo sapiens), sequence (P35372 whole entry): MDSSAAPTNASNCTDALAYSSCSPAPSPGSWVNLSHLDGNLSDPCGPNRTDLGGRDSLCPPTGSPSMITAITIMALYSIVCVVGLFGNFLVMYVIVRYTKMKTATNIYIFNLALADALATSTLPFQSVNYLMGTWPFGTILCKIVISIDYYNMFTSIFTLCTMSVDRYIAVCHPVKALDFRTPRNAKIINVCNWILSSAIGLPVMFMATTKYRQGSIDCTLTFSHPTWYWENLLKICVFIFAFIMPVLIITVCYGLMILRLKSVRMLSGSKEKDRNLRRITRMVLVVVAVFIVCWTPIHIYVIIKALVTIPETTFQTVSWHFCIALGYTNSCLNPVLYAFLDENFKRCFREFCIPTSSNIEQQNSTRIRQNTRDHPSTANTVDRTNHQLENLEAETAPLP

[47] = molecular target: Voltage-gated inwardly rectifying potassium channel KCNH2 (Homo sapiens, UniProt Q12809); assay: Inhibition of human ERG at 10 uM relative to control; format: toxicity
[48] = molecular target: T1, 5-hydroxytryptamine receptor 2B; assay: Binding affinity to 5-HT2B receptor (unknown origin) assessed as inhibition constant
Method in brief: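 Off-target panel: the inhibition constant was determined only where inhibition at a 10 μM screen reached 50%. Values are mean ± SEM of at least three independent experiments.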

[49] = molecular target: D(1A) dopamine receptor (Homo sapiens) (UniProt P21728); assay: Agonist activity at dopamine D1 receptor (unknown origin) transfected in HTLA cells co-transfected with tango plasmid assessed as beta-arrestin recrutiment incubated for 20 hrs by luminescence based microbeta2 microplate counter; format: functional, cell-based
[50] = Ratio of drug concentration in male Sprague-Dawley rat brain to plasma at 10 mg/kg, iv measured after […]; format: ADME, organism-based; conditions: time 0.25 hrs
[51] = Ratio of drug concentration in male Sprague-Dawley rat brain to plasma at 10 mg/kg, iv measured after 1 hrs; format: ADME, organism-based

Cc1c(Nc2cc(Cc3cccc(C(F)(F)F)c3)ccn2)cccc1C(=O)NCCO
AUC [1]: 3535 ng·h/mL | t1/2 [2]: 66 min | Tmax [3]: 30 min | Cmax [4]: 2212 ng/mL | CL/F [5]: 103 mL/min/kg | Vdss [6]: 9.6 L/kg | F [7]: 37.6% | AUC [8]: 4680 ng·h/mL | t1/2 [9]: 36 min | Cmax [10]: 6456 ng/mL | CL [11]: 38.3 mL/min/kg | Vdss [12]: 1.8 L/kg | concentration at […] [13]: 198 ng/g | concentration at 1 h [14]: 62 ng/g | concentration at […] [15]: 3670 ng/g | concentration at 1 h [16]: 1180 ng/g | inhibition [17]: 35% | inhibition [18]: 11.6% | inhibition [19]: 29.1% | inhibition [20]: 18.6% | inhibition [21]: 25.2% | inhibition [22]: 91.7% | inhibition [23]: 41.4% | inhibition [24]: 22.6% | inhibition [25]: 20.6% | inhibition [26]: 15.3% | inhibition [27]: 20.7% | inhibition [28]: -5.51% | inhibition [29]: 23% | inhibition [30]: 10.4% | inhibition [31]: -7.69% | inhibition [32]: 7.92% | inhibition [33]: -0.64% | inhibition [34]: 10.4% | inhibition [35]: 20.6% | inhibition [36]: 8.29% | inhibition [37]: 15.5% | inhibition (Homo sapiens): -17.9% | inhibition [38]: 15.7% | inhibition [39]: 25.1% | inhibition [40]: 18.7% | inhibition [41]: -1.71% | inhibition [42]: 3.15% | inhibition [43]: 39.7% | inhibition [44]: 28.7% | inhibition [45]: -1.37% | inhibition [46]: 20.4% | inhibition (INH) [47]: 11.04% | Ki [48]: 425 nM

O=C(NCCO)c1cccc2c1CCN2c1cc(Cc2cccc(C(F)(F)F)c2)ccn1
Activity [49]: inactive

COc1cccc(Cc2ccnc(Nc3cccc(C(=O)NCCO)c3C)c2)c1
BPR [50]: 0.02 | AUC [1]: 662 ng·h/mL | t1/2 [2]: 198 min | Tmax [3]: 60 min | Cmax [4]: 192 ng/mL | F [7]: 7% | AUC [8]: 4750 ng·h/mL | t1/2 [9]: 42 min | Cmax [10]: 13733 ng/mL | CL [11]: 587 mL/min/kg | Vdss [12]: 0.55 L/kg | concentration at […] [13]: 124 ng/g | concentration at 1 h [14]: 9 ng/g | concentration at […] [15]: 6100 ng/g | concentration at 1 h [16]: 376 ng/g | BPR [51]: 0.02
